{"source": "ChEMBL document CHEMBL3228045", "about": "“1-(Dichloroacetyl)-1,2,3,4-tetrahydro-6-quinolinol esters. New potent antiamebic agents” (J Med Chem, 1979)", "key": {"[1]": {"test": "Antiamebic activity against Entamoeba criceti infected in hamster assessed as reduction of trophozoites in cecum administered intragastric gavage bid for three consecutive days by microscopy", "assay_type": "functional", "settings": "Caecum, po", "in_short": "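Vehicle: 10% gelatin suspension, given by intragastric gavage in two split portions daily (morning and afternoon) for 3 consecutive days, dosed as (mg/kg)/day. Colony infection rate was at least 90%. Five hamsters per group at three twofold dose levels. The day after the last dose, cecal-wall scrapings in saline were examined microscopically at 43×. An animal with no trophozoites counted as cleared.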"}, "[2]": {"test": "Antiamebic activity against trophozoite form of Entamoeba criceti infected in hamster assessed as reduction in spontaneous infection in cecum administered intragastric gavage as single dose by microscopy", "assay_type": "functional", "settings": "Caecum, po", "in_short": "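Hamsters with spontaneous Entamoeba criceti infection were given one oral dose of drug. ED50 is reported ± SE in mg/kg po.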"}, "[3]": {"test": "Antiamebic activity against Entamoeba criceti infected in hamster assessed as reduction of trophozoites in cecum administered intragastric gavage as four dose by microscopy", "assay_type": "functional", "settings": "Caecum, po"}, "[4]": {"system": "Rattus norvegicus", "test": "Toxicity in rat assessed as mortality at 10 mg/kg, po by acute test", "assay_type": "organism-based", "parameters": "dose 10 mg/kg, route oral", "settings": "in vivo"}, "[5]": {"system": "Hamster", "test": "Toxicity in hamster assessed as mortality at 10 mg/kg, po by acute test", "assay_type": "organism-based", "parameters": "dose 10 mg/kg, route oral", "settings": "cricetinae, in vivo"}}, "data": [{"smiles": "O=C(Oc1ccc2c(c1)CCCN2C(=O)C(Cl)Cl)c1ccccc1", "values": [{"measurement": "ED50", "setting": "[1]", "result": 0.2, "unit": "mg/kg"}, {"measurement": "ED50", "setting": "[2]", "result": 1.6, "unit": "mg/kg"}]}, {"smiles": "O=C(C(Cl)Cl)N1CCCc2cc(O)ccc21", "values": [{"measurement": "ED50", "setting": "[1]", "result": 1.2, "unit": "mg/kg"}]}, {"smiles": "O=C(Oc1ccc2c(c1)CCCN2C(=O)C(Cl)Cl)c1cccs1", "values": [{"measurement": "ED50", "setting": "[1]", "result": 0.16, "unit": "mg/kg"}, {"measurement": "ED50", "setting": "[2]", "result": 4.8, "unit": "mg/kg"}]}, {"smiles": "CCCC(=O)Oc1ccc2c(c1)CCCN2C(=O)C(Cl)Cl", "values": [{"measurement": "ED50", "setting": "[1]", "result": 0.75, "unit": "mg/kg"}]}, {"smiles": "CCCCCC(=O)Oc1ccc2c(c1)CCCN2C(=O)C(Cl)Cl", "values": [{"measurement": "ED50", "setting": "[1]", "result": 1.75, "unit": "mg/kg"}]}, {"smiles": "CNC(=O)Oc1ccc2c(c1)CCCN2C(=O)C(Cl)Cl", "values": [{"measurement": "ED50", "setting": "[1]", "result": 5.7, "unit": "mg/kg"}]}, {"smiles": "O=C(C(Cl)Cl)N1CCCc2c1ccc(O)c2Cl", "values": [{"measurement": "ED50", "setting": "[1]", "result": 0.5, "unit": "mg/kg"}]}, {"smiles": "O=C(C(Cl)Cl)N1CCCc2c1ccc(O)c2Br", "values": [{"measurement": "ED50", "setting": "[1]", "result": 0.56, "unit": "mg/kg"}]}, {"smiles": "O=C(Oc1ccc2c(c1Cl)CCCN2C(=O)C(Cl)Cl)c1cccs1", "values": [{"measurement": "ED50", "setting": "[1]", "result": 0.22, "unit": "mg/kg"}]}, {"smiles": "O=C(Oc1ccc2c(c1Cl)CCCN2C(=O)C(Cl)Cl)c1ccco1", "values": [{"measurement": "ED50", "setting": "[1]", "result": 0.21, "unit": "mg/kg"}]}, {"smiles": "O=C(Oc1ccc2c(c1Br)CCCN2C(=O)C(Cl)Cl)c1cccs1", "values": [{"measurement": "ED50", "setting": "[1]", "result": 1.24, "unit": "mg/kg"}]}, {"smiles": "O=C(Oc1ccc2c(c1Br)CCCN2C(=O)C(Cl)Cl)c1ccco1", "values": [{"measurement": "ED50", "setting": "[1]", "result": 0.39, "unit": "mg/kg"}]}, {"smiles": "O=C(CCl)N1CCCc2cc(O)ccc21", "values": [{"measurement": "ED50", "setting": "[1]", "result": 2, "unit": "mg/kg"}]}, {"smiles": "O=C(N1CCCc2cc(O)ccc21)C(Cl)(Cl)Cl", "values": [{"measurement": "ED50", "setting": "[1]", "result": 3, "unit": "mg/kg"}]}, {"smiles": "CN(C(=O)C(Cl)Cl)c1ccc(OC(=O)c2ccco2)cc1", "note": "[DILOXANIDE FUROATE]", "values": [{"measurement": "ED50", "setting": "[1]", "result": "> 3.2", "unit": "mg/kg"}]}, {"smiles": "CCOCCN(Cc1ccc(Oc2ccc([N+](=O)[O-])cc2)cc1)C(=O)C(Cl)Cl", "note": "[ETOFAMIDE]", "values": [{"measurement": "ED50", "setting": "[3]", "result": 0.38, "unit": "mg/kg"}]}, {"smiles": "O=C(Oc1ccc2c(c1)CCCN2C(=O)C(Cl)Cl)c1ccco1", "note": "[QUINFAMIDE]", "values": [{"measurement": "ED50", "setting": "[1]", "result": 0.2, "unit": "mg/kg"}, {"measurement": "Activity", "setting": "[4]", "result": "Non-toxic"}, {"measurement": "Activity", "setting": "[5]", "result": "Non-toxic"}, {"measurement": "ED50", "setting": "[2]", "result": 0.75, "unit": "mg/kg"}]}]}
